Assay outcomes: PubChem, several laboratories
T cruzi inh: blocks replication of Trypanosoma cruzi | inhibition, % (test concentration not listed) | T. cruzi beta-gal in NIH3T3, luminescence, 90 h | actives 1.4% (n = 300,000);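 active = mean inhibition across valid replicates above about 55%, limit read from the data; inconclusive = mean below that limit but half or more replicates reach it; inactive = mean below it, under half of replicates reach it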;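 also: signal also drops with host cell toxicity which is not excluded here; 0% = plate median of DMSO wells and 100% = zero luminescence signal; higher percent means less beta-gal luminescence so fewer parasites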
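Incubation – ≥90 h infection period, 3 h prior cell attachment · System – NIH/3T3 fibroblasts plus reporter T. cruzi · Doses – compound pinned at 50 nL/well, DMSO · Read-out basis – percent inhibition of parasite-derived β-gal signal · Signal – luminescent β-galactosidase signal after 60 min lysis · Also added – 5000 T. cruzi trypomastigotes/well · Medium – Low-serum DMEM with 2% FBS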
CHT allo act: allosterically activates the human high affinity choline transporter | Q9GZV3 | CHT-expressing cells, membrane potential dye, choline EC20; hits give high values; LV-AA mutant CHT in HEK293 cells | B-score at 10 µM | actives 0.49% (n = 310,000) | AID 488977;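 active = initial fluorescence not abnormally high and integrated response B-score, plate-corrected, over 3 SD above library mean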
Target sequence (Q9GZV3 whole entry, looked up): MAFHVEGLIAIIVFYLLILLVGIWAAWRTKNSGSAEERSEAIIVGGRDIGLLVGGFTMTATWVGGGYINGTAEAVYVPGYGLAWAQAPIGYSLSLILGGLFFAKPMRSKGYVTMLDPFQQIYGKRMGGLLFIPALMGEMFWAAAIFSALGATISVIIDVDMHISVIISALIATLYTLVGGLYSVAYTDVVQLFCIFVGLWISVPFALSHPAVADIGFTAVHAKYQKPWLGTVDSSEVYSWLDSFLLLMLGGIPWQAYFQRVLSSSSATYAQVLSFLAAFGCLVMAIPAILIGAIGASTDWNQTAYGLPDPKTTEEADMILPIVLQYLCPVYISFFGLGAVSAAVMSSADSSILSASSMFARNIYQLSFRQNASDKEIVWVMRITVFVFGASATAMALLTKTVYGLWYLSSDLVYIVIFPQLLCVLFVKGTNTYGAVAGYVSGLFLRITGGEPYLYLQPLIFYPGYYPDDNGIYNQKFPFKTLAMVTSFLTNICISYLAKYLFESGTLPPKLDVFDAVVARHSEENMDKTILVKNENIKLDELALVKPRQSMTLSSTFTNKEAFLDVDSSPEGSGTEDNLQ
CHT block: inhibits the human high affinity choline transporter. B-score at 10 µM. actives 0.86% (n = 310,000). CHT-expressing cells, membrane potential dye, choline response; hits give low values. AID 488975;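 active = B-score over 3 SD under the library average, and starting fluorescence ratio not unusually high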;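 also: choline stimulus applied at its EC90 after an EC20 pre-addition; B-score computed on integrated fluorescence ratio after choline addition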
PolyA inh: blocks polyadenylation in yeast reporter cells. S. cerevisiae SKY197-pL101 polyadenylation reporter, beta-gal luminescence; efflux-impaired pdr1/pdr3 knockout yeast; score 100 = 6 SD above DMSO. activity score, % at 12 µM. actives 0.02% (n = 300,000);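 active = lowest replicate activity score at least 50, where 100 means six control SD above control mean; inconclusive = lowest score under 50 but half or more replicates reach 50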;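 also: yeast exposed to compound for 9 h at 30 °C; higher score means more reporter readthrough which indicates perturbed polyadenylation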
CHT inh conf: confirmation of human choline transporter CHT inhibitors; shares compounds with CHT block; CHT-expressing cells, choline membrane potential dye; LV-to-AA substituted CHT, HEK293 cells; CHT activity remaining % of control (hits give low values), % at 10 µM; actives 70% (n = 2,400);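 active = choline transporter activity left, mean of duplicates at 10 µM, below buffer-only control mean minus 3 SD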;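 also: depolarization triggered by choline at its EC90 following an EC20 pre-addition; 0% = hemicholinium-3 full block and 100% = buffer-only control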
HEK293 CHT ctr: CHT inhibitor counter-screen hit in parental HEK293 cells; shares compounds with CHT block; membrane potential dye, choline response; active = decrease or increase beyond buffer ±3SD; membrane potential ratio readout (active if shifted either direction beyond buffer ±3SD; no single direction) at 10 µM; actives 4% (n = 2,400); AID 493222;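 also: parental cells lack the transporter so any hit is non-specific; ratio is peak minus trough fluorescence over baseline after EC90 choline challenge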
An asterisk follows results filed as active; i = inactive; ? = inconclusive; / = not tested or not shown. An excerpt weighted towards active compounds, which were near 2.6% of everything screened.

SMILES	T cruzi inh	CHT allo act	CHT block	PolyA inh	CHT inh conf	HEK293 CHT ctr
CC(C)Oc1ccc(-c2nc(NCC3CCCO3)c3ccccc3n2)cc1 (stereo not given)	38	i	i	-11	/	/
Cn1c(-c2cccc(Br)c2)cnc1NCc1ccccc1O	-6	i	i	-9	/	/
CCC(=O)NC(=S)Nc1ccc(S(=O)(=O)NC2CCCCC2)cc1	4	i	i	21	/	/
C=C[C@@]1(C)CC(=O)[C@]2(O)[C@@]3(C)[C@@H](O)CCC(C)(C)[C@@H]3[C@H](OC(C)=O)[C@H](O)[C@@]2(C)O1	1	i	-8.1*	-5	37%*	i
C=CCOc1ccccc1CNCc1ccc(F)cc1	3	i	-7.5*	33	26%*	-14*
Cc1cc(C)nc(SCc2cc(=O)c(OC(=O)c3ccc(S(=O)(=O)N4CCCC4)cc3)co2)n1	0	i	-7.2*	-20	51%*	i
CCOC(=O)c1c(NC(=O)C2C3C=CC(C3)C2C(=O)O)sc2c1CCC(CC)C2 (stereo not given)	-9	i	-5*	-9	27%*	i
CCC(Sc1nnc(-c2ccc(C)c(Cl)c2)n1CC)C(=O)Nc1nccs1 (stereo not given)	/	i	-5.9*	/	50%*	i
CC1=C(C(=O)OCC(Cl)(Cl)Cl)N2C(=O)C(NC(=O)Cc3ccccc3)C2SC1 (stereo not given)	8	i	-12*	1	i	i
O=C(CCc1ccccc1)N=C1SC2CS(=O)(=O)CC2N1Cc1ccccc1 (stereo not given)	3	i	i	-18	/	/
COc1ccc(CN(C(=O)c2cccs2)C(C(=O)NC2CCCCC2)c2ccc3ncccc3c2)cc1 (stereo not given)	20	i	-8.1*	6	43%*	i
COc1cc(CNCCc2ccccc2)cc(Br)c1OCC(=O)Nc1ccccc1C	50	i	-8.4*	11	43%*	i
Cc1cc(NCCCn2ccnc2)n2ncc(-c3ccc(Cl)cc3)c2n1	48	i	-5.4*	6	61%*	i
COc1ccc(-c2nc3ccc(C(=O)NCCCN4CCOCC4)cc3nc2-c2ccc(OC)cc2)cc1	25	i	-5.1*	4	53%*	i
CC(C)S(=O)(=O)c1csc(NC(=O)Nc2ccc(Cl)cc2)c1	6	i	i	-12	/	/
COC(=O)C1=C(C)N(Cc2ccco2)C(=O)N[C@@H]1c1ccco1	-16	i	i	-18	/	/
OCC1OC(n2cnc3c(NCCc4ccccc4)ncnc32)C(O)C1O (stereo not given)	-7	i	i	-3	/	/
CCOC(=O)c1cnc2c(Cl)cc(Cl)cc2c1NCCOCCO	20	i	-10*	0	34%*	i
NC(=O)c1cc(NC(=O)c2ccc(NS(=O)(=O)c3cccs3)cc2)cc(C(N)=O)c1	10	i	i	8	/	/
O=[N+]([O-])c1ccc(Sc2ncc3ccccn23)nc1	-10	i	-13*	-3	7.7%*	i
C=CCNC(=O)NC(=O)COC(=O)CNS(=O)(=O)c1ccc(F)c(F)c1F	-15	i	i	14	/	/
CC1CN(CCc2ccccc2)c2nc3c(c(=O)n(C)c(=O)n3C)n2C1 (stereo not given)	-9	i	i	-9	/	/
O=C(Cn1ccc2ccccc2c1=O)NCC(=O)N1CCN(c2ccccc2F)CC1	-2	i	i	-13	/	/
COc1ccc2c(c1)CCCN2C(N)=O	-7	i	i	7	/	/
COc1ccc(NC(=O)CCCNC(=O)c2ccc(Cl)cc2)cc1OC	-4	i	-6.6*	24	i	i
Nc1cc(S(=O)(=O)N2CCCCC2)ccc1Oc1ccc(Cl)cc1	24	i	-9.4*	4	i	i
Cc1cc(C)n(CC(=O)NC2CCCc3c2cnn3-c2ccc(C)c(C)c2)n1 (stereo not given)	-3	i	i	30	/	/
COc1cccc(CC2(CO)CCCN(Cc3ccccc3Cl)C2)c1 (stereo not given)	26	i	i	14	/	/
